This is an account of results in ChEMBL document CHEMBL1134070, “Ring-Constrained (N)-methanocarba nucleosides as adenosine receptor agonists: independent 5'-uronamide and 2'-deoxy modifications” (Bioorg Med Chem Lett, 2001).

The target in assay [1] is T1, Adenosine receptor A1 (Rattus norvegicus, UniProt P25099).
T1 sequence (P25099 whole entry): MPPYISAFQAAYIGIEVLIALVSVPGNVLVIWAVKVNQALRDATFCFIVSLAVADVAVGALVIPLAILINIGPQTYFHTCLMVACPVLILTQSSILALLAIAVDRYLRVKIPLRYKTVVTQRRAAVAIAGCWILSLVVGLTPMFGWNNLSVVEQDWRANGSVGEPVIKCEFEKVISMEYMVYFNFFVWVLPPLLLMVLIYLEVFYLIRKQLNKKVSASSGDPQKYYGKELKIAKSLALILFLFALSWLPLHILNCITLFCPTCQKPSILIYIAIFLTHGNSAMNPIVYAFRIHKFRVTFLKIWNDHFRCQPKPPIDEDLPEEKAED
Kind of assay: Ability to displace specific radioligand [3H]R-PIA binding at Adenosine A1 receptor in rat brain membrane. The format is cell membranes. A digest of the protocol: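 Rat brain membranes; competition against specific [3H]R-PIA binding at A1 receptors.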

The target of assay [2] is T2, Adenosine receptor A2a (Rattus norvegicus, UniProt P30543). Kind of assay: Ability to displace specific radioligand [3H]-CGS- 21680 binding at A2A receptors (rA2A) in rat brain membrane. In kind it is cell membranes. The procedure, abridged:
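Rat striatal membranes; competition against specific [3H]CGS 21680 binding at A2A receptors.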

For assay [3], the target named is T3, Adenosine receptor A3 (Homo sapiens, UniProt P0DMS8).
T3 sequence (P0DMS8 whole entry): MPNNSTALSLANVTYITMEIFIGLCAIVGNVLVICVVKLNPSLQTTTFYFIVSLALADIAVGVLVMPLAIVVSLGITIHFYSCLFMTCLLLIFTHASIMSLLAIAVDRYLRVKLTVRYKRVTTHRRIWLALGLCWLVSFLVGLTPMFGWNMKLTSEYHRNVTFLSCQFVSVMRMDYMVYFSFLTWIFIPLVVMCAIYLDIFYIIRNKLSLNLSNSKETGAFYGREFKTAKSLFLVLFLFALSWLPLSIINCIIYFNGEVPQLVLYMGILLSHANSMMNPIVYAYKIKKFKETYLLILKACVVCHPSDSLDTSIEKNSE
Kind of assay: Ability to displace specific radioligand [125I]AB-MECA binding at human Adenosine A3 receptor expressed in CHO cells. The format is cell-based.

In assay [4] the target is T3, Adenosine receptor A3. Kind of assay: Agonist efficacy as effective concentration to stimulate binding of [35S]GTP-gamma-S, by activation of human A3AR receptor. In kind it is functional. On the technique in general: Binding of GTPγS marks nucleotide exchange on a G protein.
Assay [5] addresses Adenosine receptor A2a (Rattus norvegicus) (UniProt P30543). Kind of assay: Displacement of [3H]-CGS- 21680 from Adenosine A2A receptor in rat striatal membranes at 10 uM. The format is cell membranes. As to conditions: Membrane. A digest of the protocol:
(§1)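 Rat striatal membranes; percent displacement of specific [3H]CGS 21680 binding at A2A receptors measured at a single 10 μM test concentration.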

The target of assay [6] is T4, Adenosine receptor A1 (Homo sapiens) (UniProt P30542).
T4 sequence (whole entry): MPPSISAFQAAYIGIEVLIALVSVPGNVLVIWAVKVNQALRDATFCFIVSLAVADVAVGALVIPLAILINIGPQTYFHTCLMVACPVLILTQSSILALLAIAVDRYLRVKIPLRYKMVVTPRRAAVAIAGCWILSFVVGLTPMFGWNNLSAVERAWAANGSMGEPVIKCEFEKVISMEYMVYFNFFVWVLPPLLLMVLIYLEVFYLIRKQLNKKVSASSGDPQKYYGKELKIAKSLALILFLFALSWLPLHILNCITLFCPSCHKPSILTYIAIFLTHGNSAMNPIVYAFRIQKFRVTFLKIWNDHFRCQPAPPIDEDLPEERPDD
Kind of assay: Efficacy to stimulate binding of [35S]GTP-gamma-S, at human Adenosine A1 receptor. In kind it is functional. A digest of the protocol:
(§2)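 Functional agonist assay: stimulation of [35S]GTP-γ-S binding following activation of the human A1 receptor. EC50 and percent efficacy reported as mean±value.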

Assay [7] concerns the target Adenosine receptor A2a (Rattus norvegicus) (UniProt P30543). Kind of assay: Displacement of [3H]-CGS- 21680 from A2A receptors (rA2A) in rat striatal membranes at 100 uM. The format is cell membranes. As to conditions: Membrane. A digest of the protocol: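 Rat striatal membranes; percent displacement of specific [3H]CGS 21680 binding at A2A receptors measured at a single 100 μM test concentration.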
(In a radioligand displacement assay an active substance lowers the binding of a labelled ligand.)

The target of assay [8] is T5, Adenosine receptor A1 (Homo sapiens, UniProt P30542).
T5 sequence (P30542 whole entry): T4 sequence (whole entry)
Kind of assay: Agonist efficacy as effective concentration to stimulate binding of [35S]GTP-gamma-S, at human A1 adenosine receptor. In kind it is functional. A digest of the protocol: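 Functional agonist assay measuring agonist-stimulated [35S]GTP-γ-S binding through activation of the human A1AR. Potency was reported as EC50 together with percent efficacy, each as mean ± error.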

Assay [9] concerns the target T5, Adenosine receptor A1. Kind of assay: Agonist efficacy as effective concentration to stimulate binding of [35S]GTP-gamma-S, at human Adenosine A1 receptor. In kind it is functional. A digest of the protocol: as §2
The target of assay [10] is Adenosine receptor A2a (Rattus norvegicus) (UniProt P30543). Kind of assay: Displacement of [3H]-CGS- 21680 from A2A receptors (rA2A) in rat striatal membranes at 10 uM. The format is cell membranes. As to conditions: Membrane. A digest of the protocol: as §1
Sequence of Adenosine receptor A2a (Rattus norvegicus) (P30543 whole entry): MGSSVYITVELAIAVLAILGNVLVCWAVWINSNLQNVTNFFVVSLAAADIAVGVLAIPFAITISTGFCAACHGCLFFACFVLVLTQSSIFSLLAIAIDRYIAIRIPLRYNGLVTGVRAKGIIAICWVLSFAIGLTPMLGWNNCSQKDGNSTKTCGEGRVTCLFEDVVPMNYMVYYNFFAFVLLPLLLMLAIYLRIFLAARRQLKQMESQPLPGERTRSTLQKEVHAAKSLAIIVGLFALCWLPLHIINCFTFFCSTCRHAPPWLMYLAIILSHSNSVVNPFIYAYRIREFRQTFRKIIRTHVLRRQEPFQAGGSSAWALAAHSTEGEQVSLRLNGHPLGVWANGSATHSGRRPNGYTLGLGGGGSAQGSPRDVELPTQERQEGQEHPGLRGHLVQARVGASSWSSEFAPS
Assay [11] has as its target T2, Adenosine receptor A2a. Kind of assay: Displacement of [3H]-CGS- 21680 from Adenosine A2A receptor in rat brain membrane. The format is cell membranes.

Where only a bound is given, the exact number is not on record here.

Usually Ki stands for a dissociation constant, usually derived from enzyme kinetics or from competition with a known ligand. Low readings indicate higher affinity, high ones lower affinity. In general, EC50 refers to the concentration at which the effect is half-maximal.

T2 sequence (P30543 whole entry): as above

As for `CNC(=O)[C@@]12C[C@@H]1[C@@H](n1cnc3c(NCc4cccc(I)c4)nc(Cl)nc31)[C@H](O)[C@@H]2O`, the Ki was found to be 83.9 nM at Adenosine receptor A1 [1] and 1660 nM on Adenosine receptor A2a [2].
With `Nc1nc(Cl)nc2c1ncn2[C@H]1[C@H](O)[C@H](O)[C@]2(CO)C[C@H]12`, the Ki at Adenosine receptor A3 [3] is 84.7 nM; on Adenosine receptor A1 [1], 273 nM.
With `CNC(=O)[C@@]12C[C@@H]1[C@@H](n1cnc3c(NCc4cccc(I)c4)ncnc31)[C@H](O)[C@@H]2O`, the Ki stood at 2.39 nM at Adenosine receptor A3 [3], 52.7 nM on Adenosine receptor A1 [1] and 548 nM at Adenosine receptor A2a [2]. Also, on Adenosine receptor A3 [4], the EC50 stood at 6.8 nM.
On to `CNc1nc(Cl)nc2c1ncn2[C@H]1[C@H](O)[C@H](O)[C@]2(CO)C[C@H]12`, for which the Displacement in assay [5] was < 10%. Moreover, the Ki on Adenosine receptor A3 [3] is 22.5 nM; at Adenosine receptor A1 [1], 884 nM.
`OC[C@@]12C[C@@H]1[C@@H](n1cnc3c(NC4CCCC4)ncnc31)C[C@@H]2O` yielded an Efficacy in assay [6] of 30%. For the same compound, the values for the Ki on Adenosine receptor A3 [3] and at Adenosine receptor A1 [1] were 2880 nM and 5110 nM, respectively. The Displacement in [7] worked out at 15%. At Adenosine receptor A1 [8], this compound returned an EC50 of 2890 nM.
In assay [6], `OC[C@@]12C[C@@H]1[C@@H](n1cnc3c(NC4CCCC4)nc(Cl)nc31)C[C@@H]2O` gave an Efficacy of 40%. Further, the EC50 at Adenosine receptor A1 [9] was 2280 nM. Moreover, in assay [7], the Displacement was found to be 45%.
On to `OC[C@@]12C[C@@H]1[C@@H](n1cnc3c(NCc4cccc(I)c4)nc(Cl)nc31)C[C@@H]2O`, for which the values for the Ki on Adenosine receptor A3 [3], on Adenosine receptor A1 [1] and on Adenosine receptor A2a [2] were 912 nM, 8730 nM and 25400 nM, respectively.
Turning to `CNC(=O)[C@@]12C[C@@H]1[C@@H](n1cnc3c(NC)nc(Cl)nc31)[C@H](O)[C@@H]2O`, the Displacement in [10] was < 10%. Moreover, the values for the inhibition constant (Ki) on Adenosine receptor A3 [3] and on Adenosine receptor A1 [1] were 6.19 nM and 805 nM, respectively. The same compound yielded an EC50 at Adenosine receptor A3 [4] of 25.5 nM.
For the compound `CCNC(=O)[C@@]12C[C@@H]1[C@@H](n1cnc3c(N)ncnc31)[C@H](O)[C@@H]2O`, the affinity at Adenosine receptor A2a [11] corresponds to a Ki of 100 nM.
On to `CNc1ncnc2c1ncn2[C@H]1[C@H](O)[C@H](O)[C@]2(CO)C[C@H]12`, for which the Displacement in assay [5] is < 10%.
